From ChEMBL document CHEMBL1142519, “Synthesis and antiprotozoal activity of cationic 2-phenylbenzofurans” (J Med Chem, 2008)
The source made the active and inactive calls. No cut-off for these calls is given here.

How the values were obtained:
Leishmania donovani = test: Antileishmanial activity against Leishmania donovani MHOM/SD/62/1S-CL2D axenic amastigotes; assay type: functional, organism-based
Outline: (§1)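 IC50 values in µM, each the average of duplicate determinations. Parasites were T. b. rhodesiense STIB900 and axenic amastigotes of L. donovani MHOM/SD/62/1S-CL2D. Cytotoxicity was run on rat L6 myoblast cells.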

[1] = Selectivity index, ratio of IC50 for rat L6 cells to IC50 for Leishmania donovani MHOM/SD/62/1S-CL2D; assay type: toxicity, cell-based; settings: read-out: Ratio IC50
Outline: (§2)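 Ratio of the L6 rat myoblast cytotoxicity IC50 to the IC50 against the parasite named in the line. Each IC50 is the average of duplicate determinations.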

[2] = Selectivity index, ratio of IC50 for rat L6 cells to IC50 for chloroquine-resistant Plasmodium falciparum K1; assay type: toxicity, cell-based; settings: read-out: Ratio IC50; outline: as §2
Plasmodium falciparum = test: Antiplasmodial activity against chloroquine-resistant Plasmodium falciparum K1; assay type: functional, organism-based
Outline: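 In vitro IC50 against chloroquine-resistant P. falciparum K1, reported as the average of duplicate determinations.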

[3] = test system: Trypanosoma brucei rhodesiense; test: Antitrypanosomal activity against Trypanosoma brucei rhodesiense STIB 900 bloodstream trypomastigotes; assay type: functional, organism-based; outline: as §1
[4] = test system: Trypanosoma brucei rhodesiense; test: Antitrypanosomal activity against Trypanosoma brucei rhodesiense STIB 900 infected acute mouse model assessed as cured mouse at 5 mg/kg, ip daily for 4 days; assay type: functional, organism-based; design: dose 5 mg/kg
Outline: (§3)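 STIB900 acute mouse model of trypanosomiasis with intraperitoneal dosing. The regimens were daily for 4 days at 20, 5 or 1 mg/kg, or a single 10 mg/kg dose. A cure is a mouse that survives and is parasite-free for 60 days. Average days of survival are also recorded.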

L6 = test: Cytotoxicity against rat L6 cells; assay type: cell-based; outline: as §1
[5] = Selectivity index, ratio of IC50 for rat L6 cells to IC50 for Trypanosoma brucei rhodesiense STIB 900; assay type: toxicity, cell-based; settings: read-out: Ratio IC50; outline: as §2
[6] = test system: Trypanosoma brucei rhodesiense; test: Antitrypanosomal activity against Trypanosoma brucei rhodesiense STIB 900 infected acute mouse model assessed as survival time at 5 mg/kg, ip administered daily for 4 days; assay type: functional; settings: route intraperitoneal
Outline: (§4)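 STIB900 acute mouse model of T. b. rhodesiense infection, with intraperitoneal dosing. Read-out is the average days of survival of treated mice. Cures are counted as mice that survive and stay parasite-free for 60 days.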

[7] = test system: Trypanosoma brucei rhodesiense; test: Antitrypanosomal activity against Trypanosoma brucei rhodesiense STIB 900 infected acute mouse model assessed as cured mouse at 1 mg/kg, ip daily for 4 days; assay type: functional, organism-based; design: dose 1 mg/kg; outline: as §3
[8] = test system: Trypanosoma brucei rhodesiense; test: Antitrypanosomal activity against Trypanosoma brucei rhodesiense STIB 900 infected acute mouse model assessed as survival time at 10 mg/kg, ip; assay type: functional; settings: route intraperitoneal; outline: as §4
[9] = test system: Trypanosoma brucei rhodesiense; test: Antitrypanosomal activity against Trypanosoma brucei rhodesiense STIB 900 infected acute mouse model assessed as survival time at 1 mg/kg, ip administered daily for 4 days; assay type: functional; settings: route intraperitoneal; outline: as §4

Row | SMILES | IC50 (Leishmania donovani) [nM] | selectivity ratio [1] | selectivity ratio [2] | IC50 (Plasmodium falciparum) [nM] | IC50 [3] [nM] | Activity [4] | IC50 (L6) [nM] | selectivity ratio [5] | Survival [6] [days] | Activity [7] | Survival [8] [days] | Survival [9] [days]
1 | c1ccc2[nH]c(-c3ccc(-c4cc5cc(-c6nc7ccccc7[nH]6)ccc5o4)cc3)nc2c1 | > 100000 | 0.1 | 216 | 31 | 249 | inactive | 6700 | 27 | 5.5 | – | – | –
2 | N=C(N)c1ccc(-c2cc3cc(C(=N)N)ccc3o2)c(O)c1 | 1800 | 19 | 8320 | 4 | 2 | – | 33300 | 16600 | >54.5 | inactive | >55.3 | 34.8
3 | N=C(N)c1ccc(-c2cc3cc(C(=N)N)cc(O)c3o2)c(O)c1 | 14000 | 0.2 | 34 | 61 | 18 | – | 2100 | 117 | >56.8 | – | >49.5 | >33.5
4 | CC(C)NC(=N)c1ccc(-c2cc3ccc(C(=N)NC(C)C)cc3o2)c(O)c1 | 39000 | > 5 | > 307 | 597 | 9 | – | > 183000 | > 20300 | >55.5 | – | >51.8 | >46.5
5 | COc1ccc(C(=N)N)cc1-c1cc2ccc(C(=N)N)cc2o1 | 3600 | 36 | 7110 | 18 | 11 | – | 128000 | 11600 | >48 | – | – | –
6 | CC(C)NC(=N)c1ccc(-c2cc3cc(C(=N)NC(C)C)cc(O)c3o2)cc1 | 20000 | > 9 | > 3300 | 56 | 28 | Active | > 185000 | > 6610 | >60 | inactive | >36.3 | >19.8
7 | COc1cc(C(=N)N)ccc1-c1cc2cc(C(=N)N)ccc2o1 | 2000 | 80 | 52300 | 3 | 3 | – | 157000 | 52300 | >47 | – | – | –
8 | N=C(N)c1ccc(-c2cc3ccc(C(=N)N)cc3o2)c(O)c1 | 29000 | > 8 | > 3160 | 70 | 4 | – | > 221000 | > 55200 | >39 | – | – | –
9 | N=C(N)c1cccc(-c2cc3ccc(C(=N)N)cc3o2)c1 | 14000 | 9 | 32800 | 4 | 21 | inactive | 131000 | 6240 | 33 | – | – | –
10 | Oc1ccc(C2=NCCN2)cc1-c1cc2ccc(C3=NCCN3)cc2o1 | 35000 | > 6 | > 1840 | 103 | 83 | inactive | > 189000 | > 2280 | 14 | – | – | –
11 | COc1cc(C(=N)N)cc2cc(-c3ccc(C(=N)N)cc3)oc12 | 3000 | 10 | 5120 | 6 | 6 | Active | 30700 | 5120 | >60 | inactive | >44 | 27.3
12 | N=C(N)c1ccc(-c2cc3cc(C(=N)N)cc(O)c3o2)cc1 | 5300 | 35 | 3920 | 47 | 3 | Active | 184000 | 61300 | >60 | – | >43 | >30.8
13 | COc1ccc(C2=NCCN2)cc1-c1cc2ccc(C3=NCCN3)cc2o1 | 34000 | 0.3 | 150 | 74 | 17 | inactive | 11100 | 653 | 25 | – | – | –
14 | Oc1cc(C2=NCCN2)cc2cc(-c3ccc(C4=NCCN4)cc3)oc12 | 7400 | > 27 | > 9230 | 22 | 4 | – | > 203000 | > 50800 | >49.8 | – | >51.3 | >39
15 | N=C(N)c1ccc(-c2cc3ccc(C(=N)N)cc3o2)cc1 | 3100 | 0.3 | 267 | 3 | 7 | Active | 800 | 114 | >60 | inactive | >39.5 | 26.5
16 | Oc1cc(C2=NCCN2)ccc1-c1cc2ccc(C3=NCCN3)cc2o1 | 13000 | > 15 | > 1970 | 98 | 11 | inactive | > 193000 | > 17500 | 23 | – | – | –
17 | CC(C)NC(=N)c1ccc(-c2cc3ccc(C(=N)NC(C)C)cc3o2)cc1 | 12000 | > 17 | > 13300 | 15 | 148 | – | > 199000 | > 1340 | >38.5 | – | – | –
18 | COc1cc(C(=N)NC(C)C)ccc1-c1cc2ccc(C(=N)NC(C)C)cc2o1 | 32000 | > 6 | > 879 | 206 | 54 | – | > 181000 | > 3350 | >38 | – | – | –
19 | COc1cc(C(=N)NC(C)C)ccc1-c1cc2cc(C(=N)NC(C)C)ccc2o1 | 1500 | 67 | 4900 | 20 | 74 | inactive | 98100 | 1330 | >39 | – | – | –
20 | COc1ccc(C(=N)N)cc1-c1cc2cc(C(=N)N)ccc2o1 | 5700 | 31 | 4480 | 40 | 2 | – | 179000 | 89500 | >57 | – | – | –
21 | N=C(N)c1ccc(OCCCCCOc2ccc(C(=N)N)cc2)cc1 [PENTAMIDINE] | 1800 | – | – | – | – | – | – | – | >45 | – | – | –
22 | c1ccc2[nH]c(-c3ccc4oc(-c5ccc(C6=NCCN6)cc5)cc4c3)nc2c1 | 5700 | 1 | 153 | 40 | 122 | inactive | 6100 | 50 | 11 | – | – | –
23 | N=C(N)c1ccc(O)c(-c2cc3ccc(C(=N)N)cc3o2)c1 | 41000 | 4 | 434 | 378 | 29 | – | 164000 | 5660 | >36 | – | – | –
24 | Oc1cc(C2=NCCN2)ccc1-c1cc2cc(C3=NCCN3)cc(O)c2o1 | 16000 | > 12 | > 6430 | 30 | 10 | inactive | > 193000 | > 19300 | >21 | – | – | –
25 | COc1ccc(C2=NCCN2)cc1-c1cc2cc(C3=NCCN3)ccc2o1 | > 50000 | < 0.6 | 474 | 65 | 27 | inactive | 30800 | 1140 | 8.5 | – | – | –
26 | COc1cc(C(=N)N)ccc1-c1cc2ccc(C(=N)N)cc2o1 | 3700 | 29 | 5400 | 20 | 3 | – | 108000 | 36000 | >34.5 | – | – | –
27 | COc1cc(C2=NCCN2)ccc1-c1cc2ccc(C3=NCCN3)cc2o1 | > 100000 | < 0.04 | 57 | 77 | 49 | inactive | 4400 | 90 | 7 | – | – | –
